Experimental data published in ChEMBL document CHEMBL1764996, “Synthesis and separation of the enantiomers of the neuropeptide S receptor antagonist (9R/S)-3-oxo-1,1-diphenyl-tetrahydro-oxazolo[3,4-a]pyrazine-7-carboxylic acid 4-fluoro-benzylamide (SHA 68)” (J Med Chem, 2011).
Each block holds one compound with its values, some of them ahead of it. Active and inactive are the calls of the source. No cut-off for these calls is given here.

Experiments:
Assay type in all cases: functional, cell-based
[1] = target: T1, Neuropeptide S receptor (Mus musculus) (UniProt Q8BZP8); experiment: Agonist activity at mouse NPSR expressed in HEK293 cells assessed as induction of calcium mobilization at up to 10 uM after 30 mins
T1 sequence (whole entry): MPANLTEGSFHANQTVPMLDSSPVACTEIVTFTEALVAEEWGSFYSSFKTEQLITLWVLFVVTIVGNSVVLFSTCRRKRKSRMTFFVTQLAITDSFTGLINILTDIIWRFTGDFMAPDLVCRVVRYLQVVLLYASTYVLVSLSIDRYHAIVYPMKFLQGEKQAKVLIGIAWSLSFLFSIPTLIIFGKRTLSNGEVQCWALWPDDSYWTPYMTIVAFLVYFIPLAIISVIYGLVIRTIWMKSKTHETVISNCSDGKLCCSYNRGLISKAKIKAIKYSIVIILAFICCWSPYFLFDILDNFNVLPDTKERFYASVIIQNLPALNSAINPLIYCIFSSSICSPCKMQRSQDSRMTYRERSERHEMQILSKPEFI
Outline: (§1)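 HEK293 lines stably expressing human NPSR Ile107 or murine NPSR were grown in DMEM with 10% FBS, 2 mM L-glutamine and hygromycin B (100 mg/L) at 37 °C, 5% CO2. Cells were plated on poly-D-lysine wells and loaded with Fluo-4 AM (3 µM), probenecid 2.5 mM and 0.01% pluronic for 30 min at 37 °C. They were then read in HBSS/20 mM HEPES with probenecid and Brilliant Black on a FlexStation at 37 °C. Peak fluorescence change was taken as % baseline and fitted logistically for potency and maximal effect. Data are mean ± sem, n≥4 in duplicate.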

[2] = target: T1, Neuropeptide S receptor (Mus musculus); experiment: Agonist activity at mouse NPSR expressed in HEK293 cells assessed as induction of calcium mobilization after 30 mins relative to control; outline: as §1
[3] = target: T1, Neuropeptide S receptor (Mus musculus); experiment: (§2) Agonist activity at mouse NPSR expressed in HEK293 cells assessed as induction of calcium mobilization after 30 mins; outline: as §1
Neuropeptide S receptor [4] = target: T2, Neuropeptide S receptor (Mus musculus, UniProt Q8BZP8); experiment: as §2; outline: as §1
T2 sequence (Q8BZP8 whole entry): T1 sequence (whole entry)

[5] = target: T3, Neuropeptide S receptor (Homo sapiens) (UniProt Q6W5P4); experiment: (§3) Agonist activity at human NPSR Asn107 expressed in HEK293 cells assessed as induction of calcium mobilization after 30 mins
T3 sequence (whole entry): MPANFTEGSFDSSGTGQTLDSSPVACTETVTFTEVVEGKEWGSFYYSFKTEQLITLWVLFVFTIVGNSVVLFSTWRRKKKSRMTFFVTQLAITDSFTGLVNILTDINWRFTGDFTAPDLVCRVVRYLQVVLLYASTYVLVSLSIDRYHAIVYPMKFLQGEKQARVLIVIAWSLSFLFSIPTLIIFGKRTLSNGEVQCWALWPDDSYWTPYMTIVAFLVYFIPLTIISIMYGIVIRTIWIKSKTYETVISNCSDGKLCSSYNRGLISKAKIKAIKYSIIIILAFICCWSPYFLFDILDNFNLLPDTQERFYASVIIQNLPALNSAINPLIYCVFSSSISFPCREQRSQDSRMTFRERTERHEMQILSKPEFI
Outline: (§4)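 HEK293 cells stably expressing human NPSR Asn107 were kept in DMEM with 10% FBS, 2 mM glutamine and zeocin (100 mg/L) at 37 °C, 5% CO2. Cells were seeded on poly-D-lysine plates and loaded next day with 3 µM Fluo-4 AM, 2.5 mM probenecid and 0.01% pluronic acid for 30 min at 37 °C. Assay buffer was HBSS with 20 mM HEPES, 2.5 mM probenecid and 500 µM Brilliant Black. Fluorescence was read on a FlexStation at 37 °C. Response was the maximal fluorescence change as % of baseline. Potency and maximal effect came from nonlinear regression, with mean ± sem of ≥4 experiments in duplicate.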

Neuropeptide S receptor [6] = target: T4, Neuropeptide S receptor (Homo sapiens, UniProt Q6W5P4); experiment: as §3; outline: as §4
[7] = target: T3, Neuropeptide S receptor (Homo sapiens); experiment: (§5) Agonist activity at human NPSR Ile107 expressed in HEK293 cells assessed as induction of calcium mobilization after 30 mins; outline: as §1
Neuropeptide S receptor [8] = target: T4, Neuropeptide S receptor; experiment: as §5; outline: as §1
[9] = target: T3, Neuropeptide S receptor (Homo sapiens); experiment: Agonist activity at human NPSR Ile107 expressed in HEK293 cells assessed as induction of calcium mobilization after 30 mins relative to control; outline: as §1
[10] = target: T3, Neuropeptide S receptor (Homo sapiens); experiment: Agonist activity at human NPSR Asn107 expressed in HEK293 cells assessed as induction of calcium mobilization after 30 mins relative to control; outline: as §4

Compound: O=C(NCc1ccc(F)cc1)N1CCN2C(=O)OC(c3ccccc3)(c3ccccc3)C2C1 (single isomer, unassigned)
Activity [1]: inactive

Compound: H-SFRNGVGSGAKKTSFRRAKQ-OH
Emax [2]: 250% | Activity [3]: Dose-dependent effect | EC50 (Neuropeptide S receptor [4]): 1.07 nM

Compound: H-SFRNGVGTGMKKTSFQRAKS-OH [NEUROPEPTIDE S]
Activity [5]: Dose-dependent effect | pEC50 (Neuropeptide S receptor [6]): 9.07 | Activity [7]: Dose-dependent effect | pEC50 (Neuropeptide S receptor [8]): 9.17 | Emax [9]: 333% | Emax [10]: 316%

The remaining lines, values ahead:

Activity [1]: inactive
Compound: O=C(NCc1ccc(F)cc1)N1CCN2C(=O)OC(c3ccccc3)(c3ccccc3)[C@@H]2C1

Activity [1]: inactive
Compound: O=C(NCc1ccc(F)cc1)N1CCN2C(=O)OC(c3ccccc3)(c3ccccc3)[C@H]2C1
